The text below walks through data of ChEMBL document CHEMBL2413035, “Synthesis and biological activity of benzo-fused 7-deazaadenosine analogues. 5- and 6-substituted 4-amino- or 4-alkylpyrimido[4,5-b]indole ribonucleosides” (Bioorg Med Chem, 2013).

Calls of active or inactive are those of the source. The rule behind the calls is not given here. Bounds are passed on as bounds.

The subject of data set [1] is HL-60. Description: Cytotoxicity against human HL60 cells after 3 days by XTT assay. Type of data set: functional, cell-based. The following applies: for IC50: HL-60, 72 h. In a few lines: (§1)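 ATCC lines HL60, HeLa S3, CCRF-CEM and HepG2 exposed to compound for 3 days. Viability read by metabolic XTT tetrazolium reduction.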
For orientation: Tetrazolium dyes change colour on reduction, which living cells bring about.

Data set [2] relates to Hepatitis C virus. Description: Antiviral activity against HCV 1B infected in […] cells. To be noted: genotype 1b. Type of data set: functional, organism-based, Hepacivirus hominis.
Data set [3] deals with Hepatitis C virus. Description: Antiviral activity against HCV 2A infected in […] cells. Type of data set: functional, organism-based, Hepacivirus hominis. To be noted: genotype 2a.
For data set [4], the system named is Hepatitis C virus. Description: Antiviral activity against HCV 1A infected in […] cells. The format is functional, organism-based, Hepacivirus hominis. To be noted: subtype 1a.
Data set [5] can be described thus: Cytotoxicity against human […] cells infected with HCV 1B. The format is cell-based.
The subject of data set [6] is HepG2. Description: Cytotoxicity against human HepG2 cells after 3 days by XTT assay. Type of data set: functional, cell-based. The following applies: for IC50: HepG2, 72 h. A digest of the protocol: as §1
Data set [7] in a line: Cytotoxicity against human […] cells infected with HCV 1A. The format is cell-based.
The nature of data set [8]: Cytotoxicity against human […] cells infected with HCV 2A. The format is cell-based.
Data set [9] deals with CCRF-CEM. Description: Cytotoxicity against human CCRF-CEM cells after 3 days by XTT assay. The format is functional, cell-based. To be noted: for IC50: 72 h. In a few lines:
as §1

The test system of data set [10] is HeLa S3. Description: (§2) Cytotoxicity against human HeLaS3 cells after 3 days by XTT assay. The format is functional, cell-based. A digest of the protocol: as §1
Data set [11] in a line: as §2. To be noted: HeLa S3, 72 h. The format is functional, cell-based. In a few lines:
as §1

The subject of data set [12] is dengue virus type 2. Description: Antiviral activity against Dengue virus 2 infected in Vero cells after 3 days by fluorescence microscopy. The format is functional, organism-based. To be noted: 72 h. A digest of the protocol: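 Vero cells, 20,000/well, seeded the day before in DMEM with L-glutamine, 2% FBS and penicillin/streptomycin. Two-fold serial compound dilutions added in triplicate; DENV-2 added 1 h later at MOI 0.3 IU/cell. Incubated 3 days at 37 °C, 5% CO2. Cells fixed and permeabilized, then stained with DENV-2-specific antibody and Cy3 anti-mouse IgG. Imaged by fluorescence microscopy; EC50 by nonlinear regression.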

Data set [13] in a line: Cytotoxicity against african green monkey Vero cells after 48 hrs by XTT assay. Type of data set: cell-based. To be noted: chlorocebus sabaeus. A digest of the protocol:
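Vero monolayers incubated with serial compound dilutions for 48 h. XTT added for 4 h, and formazan quantified spectrophotometrically. CC50, the 50% cytotoxic concentration, derived by nonlinear regression.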

The nature of data set [14]: Selectivity index, ratio of CC50 for african green monkey Vero cells to EC50 for Dengue virus 2 infected in Vero cells. Type of data set: toxicity, cell-based. The following applies: read-out: Ratio CC50/EC50.

Take `CN(C)c1ncnc2c1c1ccccc1n2[C@@H]1O[C@H](CO)[C@@H](O)[C@H]1O`: the outcome in data set [1], in [6], in data set [9] and in data set [10] was inactive. The EC50 in data set [2] is 7.07 µM; in data set [3], more than 44 µM; in data set [4], 21.3 µM. Further, the CC50 in [5], in data set [7] and in data set [8] was more than 44 µM in each case.
For the compound `Nc1ncnc2c1c1cc(-c3ccco3)ccc1n2[C@@H]1O[C@H](CO)[C@@H](O)[C@H]1O`, the outcome in data set [1], in data set [6], in data set [9] and in [10] was inactive.
Turning to `C[n+]1cnc2c(c1N)c1ccccc1n2[C@@H]1O[C@H](CO)[C@@H](O)[C@H]1O`, the result in data set [1], in data set [6], in data set [9] and in [10] was inactive.
Turning to `Cc1ncnc2c1c1ccccc1n2[C@@H]1O[C@H](CO)[C@@H](O)[C@H]1O`, the IC50 worked out at 54 µM in data set [1], 15 µM in data set [6], 82 µM in [9] and 11 µM in data set [11]. In addition, the EC50 in [2] was 0.34 µM; in [3], more than 44 µM; in data set [4], 0.56 µM. For the same compound, the CC50 in data set [5], in data set [7] and in data set [8] was more than 44 µM in each case.
For the compound `CCCCc1cccc2c1c1c(N)ncnc1n2[C@@H]1O[C@H](CO)[C@@H](O)[C@H]1O`, the EC50 in data set [12] was 14.8 µM; in data set [2] it was 8.81 µM; in [3], more than 44 µM; in [4], more than 44 µM. The result in data set [1], in data set [6], in data set [9] and in data set [10] was inactive. For the same compound, the CC50 at 48 h in data set [13] came out at 62.9 µM. The CC50 in data set [5], in data set [7] and in data set [8] was more than 44 µM each time. Moreover, the selectivity ratio in data set [14] came out at 4.3.
For `Nc1ncnc2c1c1c(Cl)cccc1n2[C@@H]1O[C@H](CO)[C@@H](O)[C@H]1O`, the concentration giving a half-maximal response (EC50) in data set [12] came out at 0.85 µM; in data set [2] it was 0.32 µM; in [3], 1.28 µM; in data set [4], 0.53 µM. The IC50 amounted to 17 µM in data set [1], 21 µM in data set [6], 12 µM in data set [9] and 21 µM in [11]. The same compound came in with a 50% cytotoxic concentration (CC50) at 48 h in data set [13] of 1.14 µM. Also, the CC50 was 1.71 µM in data set [5], 1.16 µM in data set [7] and 1.66 µM in data set [8]. Besides, the selectivity ratio in data set [14] was 1.3.
For `Nc1ncnc2c1c1c(-c3ccsc3)cccc1n2[C@@H]1O[C@H](CO)[C@@H](O)[C@H]1O`, the result in [1], in [6], in data set [9] and in data set [10] was inactive.
In the case of `Nc1ncnc2c1c1cc(-c3ccccc3)ccc1n2[C@@H]1O[C@H](CO)[C@@H](O)[C@H]1O`, the outcome in data set [1], in [6], in data set [9] and in data set [10] was inactive.
For `OC[C@H]1O[C@@H](n2c3ccccc3c3c(C4CC4)ncnc32)[C@H](O)[C@@H]1O`, the outcome in data set [1], in data set [6], in data set [9] and in data set [10] was inactive.
On to `Nc1ncnc2c1c1c(-c3ccccc3)cccc1n2[C@@H]1O[C@H](CO)[C@@H](O)[C@H]1O`, for which the result in data set [1], in data set [6], in [9] and in data set [10] was inactive.
Regarding `Nc1ncnc2c1c1cc(-c3ccsc3)ccc1n2[C@@H]1O[C@H](CO)[C@@H](O)[C@H]1O`, the EC50 in [12] stood at 18.8 µM; in data set [2], 7.38 µM; in data set [3] it was 13.8 µM; in [4], 10.1 µM. The outcome in data set [1], in [6], in [9] and in [10] was inactive. The same compound yielded a CC50 at 48 h in data set [13] of 46.3 µM. Also, the figures for the CC50 in data set [5], in [7] and in [8] were 25.6 µM, 17.3 µM and 30.2 µM, respectively. In addition, the selectivity ratio in data set [14] was found to be 2.5.
On to `Nc1ncnc2c1c1cc(Cl)ccc1n2[C@@H]1O[C@H](CO)[C@@H](O)[C@H]1O`, for which the outcome in data set [1], in [6], in data set [9] and in data set [10] was inactive.
As to `Nc1ncnc2c1c1c(-c3ccco3)cccc1n2[C@@H]1O[C@H](CO)[C@@H](O)[C@H]1O`, the result in data set [1], in data set [6], in data set [9] and in [10] was inactive.
Turning to `Nc1ncnc2c1c1cc(-c3cccs3)ccc1n2[C@@H]1O[C@H](CO)[C@@H](O)[C@H]1O`, the outcome in [1], in data set [6], in data set [9] and in [10] was inactive. In addition, the half-maximal effective concentration (EC50) stood at 8.75 µM in [2], 24.9 µM in data set [3] and 10 µM in data set [4]. Also, the results for the CC50 in data set [5], in [7] and in data set [8] were more than 44 µM, 18.1 µM and more than 44 µM, respectively.
As to `Nc1ncnc2c1c1cc(-c3cc4ccccc4o3)ccc1n2[C@@H]1O[C@H](CO)[C@@H](O)[C@H]1O`, the concentration for a half-maximal effect (EC50) in data set [12] was determined as 15.4 µM; in data set [2], 4.83 µM; in data set [3] it was 8.77 µM; in [4], 6.13 µM. Besides, the IC50 in data set [1] stood at 87 µM; in data set [6] it was 60 µM; in data set [9], 32 µM; in data set [11] it was 93 µM. Besides, the CC50 at 48 h in data set [13] is more than 100 µM. Also, the cytotoxic concentration (CC50) in [5] stood at 28 µM; in data set [7], 14.5 µM; in data set [8], 18 µM. The selectivity ratio in data set [14] was more than 6.5.
Regarding `Nc1ncnc2c1c1cc(-c3ccoc3)ccc1n2[C@@H]1O[C@H](CO)[C@@H](O)[C@H]1O`, the outcome in data set [1], in [6], in [9] and in [10] was inactive.
Regarding `Nc1ncnc2c1c1ccccc1n2[C@@H]1O[C@H](CO)[C@@H](O)[C@H]1O`, the concentration giving a half-maximal response (EC50) in [12] was 39.6 µM; in data set [2], 11.1 µM; in data set [3], more than 44 µM; in data set [4], 30.6 µM. Further, the result in data set [1], in [6], in data set [9] and in [10] was inactive. For the same compound, in data set [13], the midpoint of cytotoxicity, the CC50 at 48 h, lay at 43.5 µM. Moreover, the CC50 in [5], in data set [7] and in [8] was more than 44 µM throughout. Also, in data set [14], the selectivity ratio stood at 1.1.

One may read the EC50 as the concentration at which the effect is half-maximal. As usually defined, the CC50 is the concentration giving 50% cytotoxicity. As a reminder, the IC50 is the concentration at which inhibition is half-maximal.
